Laboratory results reported in ChEMBL document CHEMBL5303300, “EUbOPEN Chemogenomics Library - Multiplex” (2023).
Where “and” joins values, the source holds several entries; their conditions need not be identical. Equal entries are not always repeated.

Key:
Format in all cases: toxicity, cell-based
[1] = test system: Fibroblast; experiment: Multiplex assay against human fibroblast; details: 10 µM, compound concentration 10 uM, number of replicates 2
Outline: (§1)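 Four dyes were applied at seeding to live cells: Hoechst33342, BioTracker Green Microtubule Cytoskeleton Dye, MitoTracker Red and Annexin V Alexa Fluor 680. Imaging after compound addition used a CQ1 microscope at 37°C and 5% CO2. CellPathfinder machine-learning gating then sorted cells into Hoechst high-intensity objects or normal cells, normal cells into healthy, pyknosed or fragmented nuclei, and pyknosed cells into mitotic or apoptotic, with tubulin, mitochondrial-mass and membrane-permeability phenotypes given as per cents of healthy-nucleus cells.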

[2] = test system: HEK-293T; experiment: Multiplex assay against HEK293T; details: human, 10 µM, compound concentration 10 uM, number of replicates 2; outline: as §1
[3] = test system: U2OS; experiment: Multiplex assay against U2OS; details: human, 10 µM, compound concentration 10 uM, number of replicates 2; outline: as §1

Compound: CC(=O)O[C@H]1C(=O)[C@@]2(C)[C@H]([C@H](OC(=O)c3ccccc3)[C@]3(O)C[C@H](OC(=O)[C@H](O)[C@@H](NC(=O)c4ccccc4)c4ccccc4)C(C)=C1C3(C)C)[C@]1(OC(C)=O)CO[C@@H]1C[C@@H]2O [PACLITAXEL]
- Population Apoptotic (%) ([1]; 12 h): 50% and 51% and 43% and 57%
- Population Fragmented Nuclei (%) ([1]; 12 h): 18% and 14% and 8% and 16%
- Population Healthy Nuclei (%) ([1]; 12 h): 60% and 57% and 66%
- Population Hoechst High Intensity Objects (%) ([1]; 12 h): 0%
- Population Membrane Permeable-Phenotype (%) ([1]; 12 h): 2% and 1%
- Population Mitochondria Different-Phenotype (%) ([1]; 12 h): 4% and 1% and 2% and 7%
- Population Mitotic Cells (%) ([1]; 12 h): 50% and 48% and 56% and 42%
- Population Normal (%) ([1]; 12 h): 100% and 99%
- Population Pyknosed Nuclei (%) ([1]; 12 h): 21% and 28% and 24% and 17%
- Population Tubulin-Different-Phenotype (%) ([1]; 12 h): 14% and 15% and 13%
- Population Apoptotic (%) ([1]; 24 h): 68% and 71% and 75% and 53%
- Population Fragmented Nuclei (%) ([1]; 24 h): 14% and 11% and 18%
- Population Healthy Nuclei (%) ([1]; 24 h): 61% and 56% and 63%
- Population Hoechst High Intensity Objects (%) ([1]; 24 h): 0%
- Population Membrane Permeable-Phenotype (%) ([1]; 24 h): 0% and 2% and 1%
- Population Mitochondria Different-Phenotype (%) ([1]; 24 h): 4% and 10% and 7% and 8%
- Population Mitotic Cells (%) ([1]; 24 h): 31% and 28% and 24% and 46%
- Population Normal (%) ([1]; 24 h): 100% and 99%
- Population Pyknosed Nuclei (%) ([1]; 24 h): 23% and 28% and 25% and 19%
- Population Apoptotic (%) ([1]; 48 h): 92% and 82% and 86% and 71%
- Population Fragmented Nuclei (%) ([1]; 48 h): 23% and 16% and 19% and 22%
- Population Healthy Nuclei (%) ([1]; 48 h): 60% and 62% and 63%
- Population Hoechst High Intensity Objects (%) ([1]; 48 h): 0%
- Population Membrane Permeable-Phenotype (%) ([1]; 48 h): 1% and 7% and 3%
- Population Mitochondria Different-Phenotype (%) ([1]; 48 h): 6% and 9% and 7%
- Population Normal (%) ([1]; 48 h): 100% and 99%
- Population Pyknosed Nuclei (%) ([1]; 48 h): 15% and 20% and 16%
- Population Tubulin-Different-Phenotype (%) ([1]; 48 h): 14% and 19% and 11% and 10%
- Population Apoptotic (%) ([2]; 12 h): 60% and 50% and 49% and 45%
- Population Fragmented Nuclei (%) ([2]; 12 h): 3% and 1% and 2%
- Population Healthy Nuclei (%) ([2]; 12 h): 74% and 80% and 77%
- Population Hoechst High Intensity Objects (%) ([2]; 12 h): 6% and 9% and 5% and 7%
- Population Membrane Permeable-Phenotype (%) ([2]; 12 h): 0%
- Population Mitochondria Different-Phenotype (%) ([2]; 12 h): 48% and 39% and 43% and 50%
- Population Mitotic Cells (%) ([2]; 12 h): 39% and 49% and 50% and 54%
- Population Normal (%) ([2]; 12 h): 93% and 90% and 94% and 92%
- Population Pyknosed Nuclei (%) ([2]; 12 h): 22% and 17% and 20%
- Population Tubulin-Different-Phenotype (%) ([2]; 12 h): 52% and 56% and 58% and 57%
- Total Cell Count ([2]; 12 h): 418 and 518 and 523 and 401
- Population Apoptotic (%) ([2]; 24 h): 65% and 51% and 71% and 68%
- Population Fragmented Nuclei (%) ([2]; 24 h): 3% and 4% and 2%
- Population Healthy Nuclei (%) ([2]; 24 h): 81% and 82% and 77%
- Population Hoechst High Intensity Objects (%) ([2]; 24 h): 9% and 12% and 10% and 8%
- Population Membrane Permeable-Phenotype (%) ([2]; 24 h): 0%
- Population Mitochondria Different-Phenotype (%) ([2]; 24 h): 45% and 43% and 58%
- Population Mitotic Cells (%) ([2]; 24 h): 35% and 48% and 28% and 31%
- Population Normal (%) ([2]; 24 h): 90% and 87% and 89% and 91%
- Population Pyknosed Nuclei (%) ([2]; 24 h): 15% and 14% and 18%
- Population Tubulin-Different-Phenotype (%) ([2]; 24 h): 56% and 47%
- Total Cell Count ([2]; 24 h): 442 and 490 and 384 and 517
- Population Apoptotic (%) ([2]; 48 h): 71% and 81% and 64% and 73%
- Population Fragmented Nuclei (%) ([2]; 48 h): 3% and 2% and 4%
- Population Healthy Nuclei (%) ([2]; 48 h): 88% and 89% and 84% and 83%
- Population Hoechst High Intensity Objects (%) ([2]; 48 h): 11% and 9%
- Population Membrane Permeable-Phenotype (%) ([2]; 48 h): 0%
- Population Mitochondria Different-Phenotype (%) ([2]; 48 h): 44% and 41% and 50%
- Population Mitotic Cells (%) ([2]; 48 h): 28% and 18% and 35% and 26%
- Population Normal (%) ([2]; 48 h): 88% and 90%
- Population Pyknosed Nuclei (%) ([2]; 48 h): 7% and 10% and 13%
- Population Tubulin-Different-Phenotype (%) ([2]; 48 h): 59% and 58% and 62%
- Total Cell Count ([2]; 48 h): 478 and 469 and 500 and 350
- Population Apoptotic (%) ([3]; 12 h): 75% and 81% and 77%
- Population Healthy Nuclei (%) ([3]; 12 h): 47% and 63% and 72% and 76%
- Population Hoechst High Intensity Objects (%) ([3]; 12 h): 0%
- Population Membrane Permeable-Phenotype (%) ([3]; 12 h): 6% and 3% and 4%
- Population Mitochondria Different-Phenotype (%) ([3]; 12 h): 12% and 10% and 16% and 15%
- Population Mitotic Cells (%) ([3]; 12 h): 25% and 18% and 22%
- Population Normal (%) ([3]; 12 h): 100% and 99%
- Population Pyknosed Nuclei (%) ([3]; 12 h): 11% and 18% and 15% and 13%
- Population Tubulin-Different-Phenotype (%) ([3]; 12 h): 33% [middle of 4 runs]
- Population Apoptotic (%) ([3]; 24 h): 72% and 57% and 74% and 78%
- Population Healthy Nuclei (%) ([3]; 24 h): 33% and 55% and 66% and 65%
- Population Hoechst High Intensity Objects (%) ([3]; 24 h): 2% and 0%
- Population Membrane Permeable-Phenotype (%) ([3]; 24 h): 7% and 3%
- Population Mitochondria Different-Phenotype (%) ([3]; 24 h): 27% [middle of 4 runs]
- Population Mitotic Cells (%) ([3]; 24 h): 27% and 42% and 26% and 21%
- Population Normal (%) ([3]; 24 h): 97% and 100% and 99%
- Population Pyknosed Nuclei (%) ([3]; 24 h): 26% and 25% and 20%
- Population Tubulin-Different-Phenotype (%) ([3]; 24 h): 21% and 19% and 36%
- Population Apoptotic (%) ([3]; 48 h): 77% and 76% and 90% and 93%
- Population Healthy Nuclei (%) ([3]; 48 h): 33% and 30% and 56% and 60%
- Population Hoechst High Intensity Objects (%) ([3]; 48 h): 0%
- Population Mitochondria Different-Phenotype (%) ([3]; 48 h): 38% and 42% and 41%
- Population Normal (%) ([3]; 48 h): 100% and 99%
- Population Pyknosed Nuclei (%) ([3]; 48 h): 35% and 28% and 32%
- Population Tubulin-Different-Phenotype (%) ([3]; 48 h): 33% and 28% and 32% and 41%
